For data set [1], the system named is Mycolicibacterium smegmatis. Briefly: Antimycobacterial activity against Mycobacterium smegmatis MC2 155 after 3 days by broth microdilution method. Type of data set: functional. To be noted: str. MC2 155, 72 h. The procedure, abridged:
(§1)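 Growth inhibition of M. smegmatis mc²155 (ATCC700084) or M. tuberculosis H37Rv (ATCC27294) determined by broth microdilution; MIC in µg/mL. Where no exact MIC was reachable, the highest concentration technically testable is reported as a lower bound.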

The test system of the next data set is PBMC. Briefly: Cytotoxicity against human PBMC assessed as cell viability after 3 days by AlamarBlue assay. The note with it: 72 h. Type of data set: cell-based.
Data set [2] relates to Mycolicibacterium smegmatis MC2 155.
Data set [3] has as its system Mycobacterium tuberculosis. Briefly: Antimycobacterial activity against Mycobacterium tuberculosis H37Rv infected in human monocyte-derived macrophages assessed as reduction of colony forming unit at 16 ug/ml after 3 weeks by broth microdilution method in presence of 0.05 ug/ml of isoniazid. Type of data set: functional, organism-based. A digest of the protocol: (§2)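 Human monocyte-derived macrophages infected with M. tuberculosis H37Rv; each compound added at a concentration giving ≥90% macrophage viability over 3 days of treatment, alone or combined with INH or RIF at a non-antibiotic inhibitory concentration. The read-out was intracellular killing.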

Data set [4] has as its system Mycobacterium tuberculosis. Briefly: Antimycobacterial activity against Mycobacterium tuberculosis H37Rv infected in human monocyte-derived macrophages assessed as reduction of colony forming unit at 16 ug/ml after 3 weeks by broth microdilution method in presence of 0.5 ug/ml of rifampin. Type of data set: functional, organism-based. A digest of the protocol: as §2

Data set [5] concerns Mycobacterium tuberculosis. Description: Antimycobacterial activity against Mycobacterium tuberculosis H37Rv infected in human monocyte-derived macrophages assessed as reduction of colony forming unit at 0.078 ug/ml after 3 weeks by broth microdilution method in presence of 0.05 ug/ml of isoniazid. Type of data set: functional, organism-based. The procedure, abridged: as §2

For data set [6], the system named is Mycobacterium tuberculosis. Briefly: Antimycobacterial activity against Mycobacterium tuberculosis H37Rv infected in human monocyte-derived macrophages assessed as reduction of colony forming unit at 0.078 ug/ml after 3 weeks by broth microdilution method in presence of 0.5 ug/ml of rifampin. The class given is functional, organism-based. A digest of the protocol:
as §2

Data set [7] relates to Mycobacterium tuberculosis. Description: Antimycobacterial activity against Mycobacterium tuberculosis H37Rv infected in human monocyte-derived macrophages assessed as reduction of colony forming unit at 1.25 ug/ml after 3 weeks by broth microdilution method in presence of 0.05 ug/ml of isoniazid. The class given is functional, organism-based. The procedure, abridged: as §2

Data set [8] has as its system Mycobacterium tuberculosis. Description: Antimycobacterial activity against Mycobacterium tuberculosis H37Rv infected in human monocyte-derived macrophages assessed as reduction of colony forming unit at 1.25 ug/ml after 3 weeks by broth microdilution method in presence of 0.5 ug/ml of rifampin. The class given is functional, organism-based. The procedure, abridged:
as §2

Data set [9] relates to Mycobacterium tuberculosis. Description: Antimycobacterial activity against Mycobacterium tuberculosis H37Rv infected in human monocyte-derived macrophages assessed as reduction of colony forming unit at 40 ug/ml after 3 weeks by broth microdilution method in presence of 0.05 ug/ml of isoniazid. Type of data set: functional, organism-based. A digest of the protocol: as §2

Data set [10] deals with Mycobacterium tuberculosis. Briefly: Antimycobacterial activity against Mycobacterium tuberculosis H37Rv infected in human monocyte-derived macrophages assessed as reduction of colony forming unit at 40 ug/ml after 3 weeks by broth microdilution method in presence of 0.5 ug/ml of rifampin. The class given is functional, organism-based. The procedure, abridged:
as §2

For data set [11], the system named is Mycobacterium tuberculosis. Briefly: Antimycobacterial activity against Mycobacterium tuberculosis H37Rv infected in human monocyte-derived macrophages assessed as reduction of colony forming unit at 16 ug/ml after 3 weeks by broth microdilution method. Type of data set: functional, organism-based. A digest of the protocol:
as §2

In data set [12] the test system is Mycobacterium tuberculosis. Briefly: Antimycobacterial activity against Mycobacterium tuberculosis H37Rv infected in human monocyte-derived macrophages assessed as reduction of colony forming unit at 0.078 ug/ml after 3 weeks by broth microdilution method. Type of data set: functional, organism-based. The procedure, abridged: as §2
Data set [13] deals with Mycobacterium tuberculosis. Briefly: Antimycobacterial activity against Mycobacterium tuberculosis H37Rv infected in human monocyte-derived macrophages assessed as reduction of colony forming unit at 1.25 ug/ml after 3 weeks by broth microdilution method. The class given is functional, organism-based. The procedure, abridged: as §2
Data set [14] concerns Mycobacterium tuberculosis. Description: Antimycobacterial activity against Mycobacterium tuberculosis H37Rv infected in human monocyte-derived macrophages assessed as reduction of colony forming unit at 40 ug/ml after 3 weeks by broth microdilution method. Type of data set: functional, organism-based. The procedure, abridged: as §2
Data set [15] deals with Mycobacterium tuberculosis. Briefly: Antimycobacterial activity against Mycobacterium tuberculosis H37Rv after 3 days by broth microdilution method. Type of data set: functional. To be noted: 72 h. A digest of the protocol:
as §1

A short description of data set [16]: Ratio of thioridazine IC50 to compound IC50 for human PBMC. Type of data set: ADME, cell-based. The note with it: PBMC (peripheral blood mononuclear cells), read-out: Ratio IC50.

Converted amounts (≈) assume the structure as drawn. The source made the active and inactive calls. The calls are words filed in the database; no cut-off is given here. A value given as a limit tells only on which side of the number the result lay.

The source of these data is ChEMBL document CHEMBL3593164, “Rational Design and Synthesis of Thioridazine Analogues as Enhancers of the Antituberculosis Therapy” (J Med Chem, 2015).

The compound `CN1CCCCC1CCn1c2ccccc2c(=O)c2ccccc21` (configuration not stated) had an MIC in data set [1] of 64 µg/mL (≈ 200 µM). Besides, in the data set with PBMC, the IC50 was 2.37 µM. For the same compound, the RFU in data set [2] was determined as 0.94.

In data set [1], `c1ccc(CCn2c3ccccc3c3ccccc32)nc1` yielded an MIC of over 64 µg/mL. For the same compound, in [2], the RFU is -0.17.

`c1ccc2c(c1)c1ccccc1n2CCN1CCCCC1` returned an MIC in [1] of over 256 µg/mL. The compound also came in with an RFU in data set [2] of 0.08.

Compound `CN1CCCCC1CCn1c(C(=O)NC23CC4CC(CC(C4)C2)C3)cc2cc(Cl)ccc21` (mixture of isomers) gave an MIC in [1] of over 256 µg/mL. The same compound showed an RFU in [2] of 0.17.

Take `COc1ccc(C(C#N)(CCC2CCCCN2C)C(C)C)cc1OC` (mixture of isomers): the MIC in data set [1] is over 256 µg/mL. The compound also returned an RFU in data set [2] of 0.72.

The compound `Cc1c(Cc2ccccc2)c(=O)n2c3ccccc3n(CCC3CCCCN3C)c2c1C#N` (racemic) showed an MIC in data set [1] of over 64 µg/mL. This compound returned an RFU in data set [2] of 0.66.

`COc1ccc(N(CCC2CCCCN2C)C(C)C)cc1OC` (racemic): the outcome in [3], in data set [4], in data set [5], in [6], in [7] and in data set [8] was Active. Moreover, the outcome in data set [9], in data set [10], in [11], in [12], in data set [13] and in data set [14] was Active. The MIC in data set [1] and in data set [15] was over 256 µg/mL each time. The IC50 in the data set with PBMC was 265 µM. Also, the RFU in data set [2] was determined as 1.17.

For the compound `CN1CCCCC1CCn1c2ccccc2c2ccccc21` (racemic), the result in data set [3], in [4], in data set [5], in [6], in [7] and in data set [8] was Active. The result in data set [9], in data set [10], in data set [11], in data set [12], in [13] and in data set [14] was Active. The MIC in [1] came to 256 µg/mL (≈ 875 µM); in [15], 128 µg/mL (≈ 438 µM). The IC50 in the data set on PBMC was 30 µM. The selectivity ratio in data set [16] amounted to 2. Besides, in data set [2], the RFU is 0.95.

Consider `CN1CCCCC1CCn1ccc2ccc(Br)cc21` (racemic), for which the result in data set [3], in data set [4], in [5], in data set [6], in data set [7] and in data set [8] was Active. The result in data set [9], in data set [10], in data set [11], in data set [12], in data set [13] and in data set [14] was Active. In addition, the MIC was 64 µg/mL (≈ 199 µM) in data set [1] and over 256 µg/mL in data set [15]. Moreover, the IC50 with PBMC worked out at 32.5 µM. The selectivity ratio in data set [16] is 2. This compound yielded an RFU in [2] of 0.81.

As to `CN1CCCCC1CCn1cnc2ccccc21` (racemic), the outcome in [3], in data set [4], in [5], in [6], in data set [7] and in data set [8] was Active. Also, the result in data set [9], in data set [10], in data set [11], in [12], in data set [13] and in data set [14] was Active. Further, the minimal inhibitory concentration (MIC) in data set [1] and in data set [15] was over 256 µg/mL throughout. Further, in the data set with PBMC, the IC50 was 702 µM. This compound also came in with an RFU in [2] of 15.3.

`CN1CCCCC1CCN(c1ccccc1)c1ccccc1` (racemic): in data set [1], the MIC was over 64 µg/mL. For the same compound, the RFU in [2] is 0.61.

In the case of `COc1ccc(N(CCC2CCCCN2C)c2ccccc2)cc1OC` (racemic), in data set [1], it took 256 µg/mL (≈ 722 µM) to inhibit growth (MIC). The compound further displayed an RFU in [2] of 0.76.

On to `CN1CCCCC1CCN1CCCC1` (racemic), for which, in data set [1], the MIC is over 256 µg/mL. In addition, the RFU in [2] amounted to 0.39.

Regarding `CSc1ccc2c(c1)N(CCC1CCCCN1C)c1ccccc1S2` (configuration not stated) [THIORIDAZINE], the MIC was determined as 30 µg/mL (≈ 81 µM) in data set [1] and 15 µg/mL (≈ 40.5 µM) in [15]. For the same compound, the IC50 with PBMC turned out to be 13.8 µM. The RFU in data set [2] is 0.82.

As to `COc1ccc(CCN(C)CCCC(C#N)(c2ccc(OC)c(OC)c2)C(C)C)cc1OC` (configuration not stated) [VERAPAMIL], the minimum inhibitory concentration (MIC) came to 800 µg/mL (≈ 1760 µM) in data set [1] and 512 µg/mL (≈ 1130 µM) in data set [15]. Besides, the IC50 in the data set on PBMC worked out at 117 µM.
